Source: ChEMBL document CHEMBL5154715, “Phenolic Lipids Derived from Cashew Nut Shell Liquid to Treat Metabolic Diseases” (J Med Chem, 2022)
Active and inactive are the calls of the source. The calls are words filed in the database; no cut-off is given here.

How the values were obtained:
[1] = target: T1, Peroxisome proliferator-activated receptor alpha (Homo sapiens) (UniProt Q07869); experiment: Agonist activity at human PPARalpha transfected in HEK293 cells assessed as relative luciferase unit at 50 uM measured after 16 hrs by luciferase reporter gene assay; assay type: cell-based; conditions: filed as agonist
T1 sequence (whole entry): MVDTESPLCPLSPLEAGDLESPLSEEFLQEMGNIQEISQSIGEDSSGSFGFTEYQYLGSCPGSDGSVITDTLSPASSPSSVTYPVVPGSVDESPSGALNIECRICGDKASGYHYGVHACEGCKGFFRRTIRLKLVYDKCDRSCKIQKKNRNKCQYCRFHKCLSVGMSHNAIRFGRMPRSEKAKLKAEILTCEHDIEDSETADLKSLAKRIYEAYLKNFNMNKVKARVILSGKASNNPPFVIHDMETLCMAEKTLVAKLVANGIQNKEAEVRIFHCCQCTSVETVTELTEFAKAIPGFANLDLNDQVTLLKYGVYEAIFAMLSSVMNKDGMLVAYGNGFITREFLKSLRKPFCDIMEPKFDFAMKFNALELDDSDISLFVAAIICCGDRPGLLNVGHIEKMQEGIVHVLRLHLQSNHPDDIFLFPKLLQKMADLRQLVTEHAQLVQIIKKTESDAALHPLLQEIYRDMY
Summary of the method: (§1)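 GAL4-hPPAR (α or γ) plus UAS-luciferase and β-galactosidase transiently co-transfected into HEK293 cells, then treated with 50 μM compound for 16 h. RLU = luciferase/β-galactosidase × time, vehicle (DMSO) set to 1. Mean ± SD, N = 3; one-way ANOVA with Holm–Šidák vs vehicle.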

[2] = target: T2, Peroxisome proliferator-activated receptor gamma (Homo sapiens) (UniProt P37231); experiment: Agonist activity at human PPARgamma transfected in HEK293 cells assessed as relative luciferase unit at 50 uM measured after 16 hrs by luciferase reporter gene assay; assay type: cell-based; conditions: filed as agonist; summary of the method: as §1
T2 sequence (whole entry): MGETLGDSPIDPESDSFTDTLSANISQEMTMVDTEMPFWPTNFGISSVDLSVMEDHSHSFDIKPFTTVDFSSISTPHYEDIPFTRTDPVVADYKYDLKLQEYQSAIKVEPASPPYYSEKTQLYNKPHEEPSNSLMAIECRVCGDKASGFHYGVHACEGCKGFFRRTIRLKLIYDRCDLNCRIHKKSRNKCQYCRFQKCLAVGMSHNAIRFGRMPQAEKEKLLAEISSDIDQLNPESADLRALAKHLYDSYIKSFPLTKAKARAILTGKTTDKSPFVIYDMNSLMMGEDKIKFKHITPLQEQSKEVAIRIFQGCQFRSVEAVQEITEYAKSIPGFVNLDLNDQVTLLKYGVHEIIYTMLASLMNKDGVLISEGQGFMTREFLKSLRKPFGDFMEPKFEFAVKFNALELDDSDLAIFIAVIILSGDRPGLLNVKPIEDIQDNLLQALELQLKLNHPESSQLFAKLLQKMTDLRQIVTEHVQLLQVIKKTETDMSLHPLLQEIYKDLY

[3] = target: T3, Peroxisome proliferator-activated receptor alpha (Homo sapiens, UniProt Q07869); experiment: Agonist activity at human PPARalpha expressed in HEK293 cells by luciferase/beta-galactosidase reporter gene assay; assay type: cell-based
T3 sequence (Q07869 whole entry): T1 sequence (whole entry)
Summary of the method: (§2)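 HEK293 cells in charcoal-stripped FBS, calcium phosphate co-transfected with GAL4-hPPAR LBD fusion, UAS-luciferase and β-galactosidase. Ligand added 6–8 h post transfection, full dose–response, harvested 14–16 h later. Luciferase normalized to β-galactosidase.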

[4] = target: T4, Peroxisome proliferator-activated receptor gamma (Homo sapiens, UniProt P37231); experiment: Agonist activity at human PPARgamma expressed in HEK293 cells by luciferase/beta-galactosidase reporter gene assay; assay type: cell-based; summary of the method: as §2
T4 sequence (P37231 whole entry): T2 sequence (whole entry)

[5] = target: T1, Peroxisome proliferator-activated receptor alpha (Homo sapiens); experiment: Agonist activity at human PPARalpha expressed in HEK293 cells assessed as maximal activity by luciferase/beta-galactosidase reporter gene assay relative to GW7647; assay type: cell-based; summary of the method: as §2
[6] = target: T5, Peroxisome proliferator-activated receptor alpha (Mus musculus) (UniProt P23204); experiment: Agonist activity at human PPARalpha in mouse hepatocytes assessed as induction of fabp1 mRNA expression at 50 uM incubated for 16 hrs by quantitative real-time PCR analysis; assay type: cell-based; conditions: Hepatocyte, filed as agonist
T5 sequence (whole entry): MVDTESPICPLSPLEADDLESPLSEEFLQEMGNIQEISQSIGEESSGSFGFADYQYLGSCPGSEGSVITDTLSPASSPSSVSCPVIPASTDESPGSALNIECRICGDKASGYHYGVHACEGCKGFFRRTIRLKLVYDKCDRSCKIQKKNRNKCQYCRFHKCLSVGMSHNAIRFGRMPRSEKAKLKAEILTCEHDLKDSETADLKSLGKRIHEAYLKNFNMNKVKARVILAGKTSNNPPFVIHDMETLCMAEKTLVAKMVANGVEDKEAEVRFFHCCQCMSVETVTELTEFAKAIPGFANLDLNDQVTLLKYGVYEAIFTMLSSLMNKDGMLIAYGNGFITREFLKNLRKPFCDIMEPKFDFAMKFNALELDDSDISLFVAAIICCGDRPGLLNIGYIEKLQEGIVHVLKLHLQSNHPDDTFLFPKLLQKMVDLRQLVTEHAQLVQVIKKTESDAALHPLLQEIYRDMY
Summary of the method: (§3)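 Collagenase-perfused mouse primary hepatocytes from WT mice, plated 2 h in attachment medium, overnight in M199 with 5% charcoal-stripped FBS and 1 nM insulin. Treated next day in serum-free M199 with 50 μM compound for 16 h. RNA qPCR (SYBR Green), comparative Ct method.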

[7] = target: T5, Peroxisome proliferator-activated receptor alpha (Mus musculus); experiment: Agonist activity at human PPARalpha in mouse hepatocytes assessed as induction of cd36 mRNA expression at 50 uM incubated for 16 hrs by quantitative real-time PCR analysis; assay type: cell-based; conditions: Hepatocyte, filed as agonist; summary of the method: as §3
[8] = target: T5, Peroxisome proliferator-activated receptor alpha (Mus musculus); experiment: Agonist activity at human PPARalpha in mouse hepatocytes assessed as induction of Pdk4 mRNA expression at 50 uM incubated for 16 hrs by quantitative real-time PCR analysis; assay type: cell-based; conditions: Hepatocyte, filed as agonist; summary of the method: as §3
[9] = target: T6, Peroxisome proliferator-activated receptor delta (Homo sapiens) (UniProt Q03181)
T6 sequence (whole entry): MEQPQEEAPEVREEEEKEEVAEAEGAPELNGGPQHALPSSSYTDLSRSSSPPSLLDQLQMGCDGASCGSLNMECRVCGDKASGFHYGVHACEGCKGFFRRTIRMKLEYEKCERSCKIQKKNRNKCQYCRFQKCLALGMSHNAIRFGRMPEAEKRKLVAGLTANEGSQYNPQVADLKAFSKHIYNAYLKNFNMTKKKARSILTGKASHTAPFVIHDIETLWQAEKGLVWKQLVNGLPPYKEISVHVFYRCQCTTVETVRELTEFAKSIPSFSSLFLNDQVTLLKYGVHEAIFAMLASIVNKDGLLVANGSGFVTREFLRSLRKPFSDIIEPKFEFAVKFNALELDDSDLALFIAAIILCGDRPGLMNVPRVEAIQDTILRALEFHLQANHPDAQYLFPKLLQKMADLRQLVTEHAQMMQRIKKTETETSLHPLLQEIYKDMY

[10] = target: T7, Peroxisome proliferator-activated receptor gamma (Mus musculus) (UniProt P37238); experiment: Agonist activity at human PPARgamma in mouse 3T3-L1 cells assessed as induction of Glut4 mRNA expression at 25 uM incubated for 11 days by quantitative real-time PCR analysis; conditions: filed as agonist, time 11.0 day
T7 sequence (whole entry): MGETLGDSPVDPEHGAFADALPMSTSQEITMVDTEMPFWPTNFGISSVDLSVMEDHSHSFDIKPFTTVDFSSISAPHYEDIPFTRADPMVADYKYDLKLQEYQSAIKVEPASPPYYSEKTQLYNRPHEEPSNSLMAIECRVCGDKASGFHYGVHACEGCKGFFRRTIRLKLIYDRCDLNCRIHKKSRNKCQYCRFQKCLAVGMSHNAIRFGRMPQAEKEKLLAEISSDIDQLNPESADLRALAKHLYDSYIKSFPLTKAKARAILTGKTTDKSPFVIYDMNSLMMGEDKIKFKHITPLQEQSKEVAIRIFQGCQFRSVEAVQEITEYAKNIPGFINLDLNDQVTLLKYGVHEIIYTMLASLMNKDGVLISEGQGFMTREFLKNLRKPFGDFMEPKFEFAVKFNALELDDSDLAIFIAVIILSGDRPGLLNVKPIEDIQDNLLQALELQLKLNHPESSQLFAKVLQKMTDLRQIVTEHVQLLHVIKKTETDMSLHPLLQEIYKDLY

[11] = target: T7, Peroxisome proliferator-activated receptor gamma (Mus musculus); experiment: Agonist activity at human PPARgamma in mouse 3T3-L1 cells assessed as induction of Adipoq-mRNA expression at 25 uM incubated for 11 days by quantitative real-time PCR analysis; conditions: filed as agonist, time 11.0 day
[12] = Metabolic stability in C57BL/6 mouse liver microsomes assessed as half life; assay type: ADME, Microsome; conditions: time 2 min
[13] = Metabolic stability in C57BL/6 mouse liver microsomes assessed as parent compound remaining incubated for 120 mins; assay type: ADME, Microsome; conditions: read-out: Stability
[14] = target: T7, Peroxisome proliferator-activated receptor gamma (Mus musculus); experiment: Agonist activity at human PPARgamma in mouse 3T3-L1 cells assessed as induction of adipogenic differentiation at 25 uM measured after 11 days by Oil Red O staining analysis; assay type: cell-based; conditions: filed as agonist, time 11.0 day
Summary of the method: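 3T3-L1 cells differentiated for 11 days (IBMX/dexamethasone/insulin induction, then insulin, then maintenance medium) with 25 μM compound or 10 μM rosiglitazone from day 0. Cells formalin-fixed and stained with 0.6% Oil Red O. Lipid quantified spectrophotometrically after dye extraction.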

[15] = target: T2, Peroxisome proliferator-activated receptor gamma (Homo sapiens); experiment: Agonist activity at human PPARgamma expressed in HEK293 cells assessed as maximal activity by luciferase/beta-galactosidase reporter gene assay relative to rosiglitazone; assay type: cell-based; summary of the method: as §2
[16] = target: T1, Peroxisome proliferator-activated receptor alpha (Homo sapiens); experiment: Stabilization of human PPARalpha LBD assessed as change in melting temperature at 25 uM by thermal shift assay
Summary of the method: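 Purified hPPAR LBD at 1 mg/mL (∼25 μM) with ligand (α-LBD at 25 μM; γ- and δ-LBD at 50 μM). Static light scattering at 473 nm from 25 to 70 °C in 0.5 °C steps, 1 °C/min. Tm from four-parameter fit; ΔTm relative to DMSO; mean ± SEM, N = 3.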

[17] = target: T2, Peroxisome proliferator-activated receptor gamma (Homo sapiens); experiment: Stabilization of human PPARgamma LBD assessed as change in melting temperature at 50 uM by thermal shift assay
[18] = target: T6, Peroxisome proliferator-activated receptor delta (Homo sapiens); experiment: Stabilization of human PPARdelta LBD assessed as change in melting temperature at 50 uM by thermal shift assay
[19] = target: T5, Peroxisome proliferator-activated receptor alpha (Mus musculus); experiment: Agonist activity at human PPARalpha in mouse hepatocytes assessed as induction of Fgf21 mRNA expression at 50 uM incubated for 16 hrs by quantitative real-time PCR analysis; assay type: cell-based; conditions: Hepatocyte, filed as agonist; summary of the method: as §3

Emax [5] [%] | Activity [8] | SMILES | Activity [1] | Activity [2] | EC50 [3] [µM] | EC50 [4] [µM] | Activity [7] | EC50 ([9]; HEK293, filed as agonist) [µM] | further results
30 | – | CCCCCCCCCCCCCCCCCC(=O)O [STEARIC ACID] | Active | – | 40 | – | – | – | –
– | – | CCCCCC/C=C\CCCCCCCc1cccc(OCC(=O)O)c1 | Active | Active | 21 | > 50 | Active | 70 | Emax ([5]; filed as agonist): > 90%
30 | – | CCCCCCCCCCCCCCCc1ccc(C(=O)O)c(OC)c1 | Active | Active | 17 | 8.1 | – | – | Emax [15]: 30%
– | Active | CC(C)(Sc1ccc(CCN(CCCCC2CCCCC2)C(=O)NC2CCCCC2)cc1)C(=O)O | – | – | – | – | Active | – | Activity [6]: Active; Activity [19]: Active
30 | – | CCCCCCCCCC(=O)O [DECANOIC ACID] | Active | – | 31 | – | – | – | –
– | – | CCCCCCCC/C=C\CCCCCCCC(=O)O [OLEIC ACID] | Active | – | 36 | – | – | 47 | Emax ([5]; filed as agonist): > 90%
30 | Active | CCCCCCCCCCCCCCCc1cccc(OC)c1C(=O)O | Active | – | – | – | – | – | Activity [19]: Active
30 | Active | CCCCCCCCCCCCCCCc1ccc(C(=O)O)c(O)c1 | Active | – | 8.9 | – | – | – | Activity [19]: Active
30 | – | CCCCCCCCCCCCCC(=O)O [MYRISTIC ACID] | Active | – | 13 | – | – | – | –

SMILES | Emax [5] [%] | Activity [8] | Activity [1] | Activity [2] | EC50 [3] [µM] | EC50 [4] [µM] | Activity [7] | EC50 ([9]; HEK293, filed as agonist) [µM] | further results
CCCCCC/C=C\CCCCCCCc1cccc(OCC(=O)OCC)c1 | 30 | Active | Active | Active | 4.4 | > 50 | Active | 7.1 | Activity [6]: Active; Activity [10]: Active; Activity [11]: Active
CCCCCC/C=C\CCCCCCCc1cccc(OC(C)(C)C(=O)OCC)c1 | 30 | – | Active | Active | 67 | > 50 | Active | – | Activity [6]: Active; EC50 ([9]; HEK293): > 100 µM
CCCCCCCCCCCCCCCc1cccc(OCC(=O)OCC)c1 | 30 | – | Active | Active | – | 29 | – | – | half-life [12]: 66 min; remaining at 2 h [13]: 28%; Activity [14]: Active; Emax [15]: 30%; ΔTm [16]: -4.5 °C; EC50 ([9]; HEK293): > 100 µM; ΔTm [17]: -3 °C; ΔTm [18]: 1.2 °C
CCCCCCCCCCCCCCCc1cccc(O)c1C(=O)O [ANACARDIC ACID] | 30 | Active | Active | Active | 3.5 | 17 | – | 68 | Emax ([15]; filed as agonist): > 90%
